Assay results pooled from the literature.
Protocols differ between the studies behind these lines.
Target: Serine/threonine-protein kinase VRK2 (VRK2, Homo sapiens, UniProt Q86Y07)

| Compound | test | system | conditions | endpoint | result |
| --- | --- | --- | --- | --- | --- |
| Cc1cnc(NC2CCOCC2)nc1-n1cnc(C(=O)NC(CN)c2cc(F)cc(Cl)c2)c1 (stereo not drawn) | enzyme activity, inhibitor, radiometric | – | 1 µM | remaining activity | 99% |
| N#Cc1ccc(Nc2ccc3[nH]c(=O)[nH]c3c2)c(Cl)c1 | cell-free assay, competition with immobilised ligand | – | 1 µM | remaining binding | 100% |
| CC1(C)NC(=O)c2[nH]c3c(Cl)c(Cl)ccc3c2C1C#N (stereo not drawn) | thermal stability, DSF | – | 10 µM | ΔTm | -0.1 °C |
| Cc1ccc(NC(=O)c2ccc(C)c(C(F)(F)F)c2)cc1C#Cc1nn(C2CCC(O)CC2)c2ncnc(N)c12 (stereo not drawn) | cell-free assay | – | 10 µM | remaining signal | 85% |
| CCC1(CC)NC(=O)c2c(c3ccc(Cl)c(Cl)c3n2C)C1C#N (stereo not drawn) | thermal stability, DSF | – | 10 µM | ΔTm | 0.1 °C |
| CS(=O)(=O)N1CCCC(NC(=O)[C@H](CCC2CCCCC2)NC(=O)c2ccc(CNC(=O)c3cnc4ccccn34)cc2)C1 (stereo partly drawn) | cell-free assay, competition with immobilised ligand | – | 0.1 µM | remaining binding | 76% |
| Cn1c2c(c3ccc(Cl)c(Cl)c31)C(C#N)C1(CCOCC1)NC2=O (stereo not drawn) | thermal stability, DSF | – | 10 µM | ΔTm | 0 °C |
| CNC(=O)c1cc(Oc2ccc(NC(=O)Nc3ccc(Cl)c(C(F)(F)F)c3)cc2)ccn1 | enzyme activity, inhibitor | – | 10 µM | inhibition | -16% |
| O=C(Nc1cnc(Oc2ccc(F)cc2)nc1)N1CCc2ncccc2[C@@H]1c1ccc(F)cc1 | cell-free assay, competition with immobilised ligand | – | 1 µM | remaining binding | 100% |
| Cn1c2c(c3ccc(Cl)c(Cl)c31)C(C#N)C1(CCNCC1)NC2=O (racemic) | thermal stability, DSF | – | 10 µM | ΔTm | 0.3 °C |
| CCN1CCN(Cc2ccc(NC(=O)c3ccc(C)c(Oc4ccnc5[nH]ccc45)c3)cc2C(F)(F)F)CC1 | target engagement in cells, inhibitor, chemoproteomics | Huh-7 | 1 µM | inhibition | -14.2% |
| Cn1c2c(Cl)c(Cl)ccc2c2cn[nH]c(=O)c21 | thermal stability, DSF | – | 10 µM | ΔTm | 0 °C |
| O=C(O)[C@H]1[C@H](Cn2nnc3ccccc3c2=O)CC[C@@H]1C(=O)c1ccc(OCCC2CCOCC2)cc1 | cell-free assay, competition with immobilised ligand | – | 1 µM | remaining binding | 80% |
| Cc1ccc(Nc2nccc(N(C)c3ccc4c(C)n(C)nc4c3)n2)cc1S(N)(=O)=O | enzyme activity, inhibitor | – | 10 µM | inhibition | -18% |
| Cn1c2c(Cl)c(Cl)ccc2c2cc[nH]c(=O)c21 | thermal stability, DSF | – | 10 µM | ΔTm | 0 °C |
| CO[C@@H](C)c1c(Nc2ccc([C@H](N(C)C(=O)C3CCS(=O)(=O)CC3)C(F)(F)F)cc2)cnc2cc(Cl)nn12 | cell-free assay, competition with immobilised ligand | – | 1 µM | remaining binding | 100% |
| Cc1sc(C(=O)NC2COC2)cc1-n1cc(NC(=O)Nc2c(F)cccc2Cl)cn1 | enzyme activity, inhibitor | – | 10 µM | remaining activity | 102% |
| Nc1ncnc2occ(-c3ccc(NC(=O)Nc4cc(C(F)(F)F)ccc4F)cc3)c12 | cell-free assay, inhibitor | – | 20 µM | remaining signal | 2.4% |
| CN1CC(Oc2cnc(C#N)cc2-c2ccn3nc(NC(=O)C4CC4)cc3c2)C1 | enzyme activity, inhibitor | – | 1 µM | inhibition | -9% |
| CC(C)(C)c1nc2c(s1)c1nc(N)ncc1c1ccc(NS(=O)(=O)c3c(F)cccc3F)c(F)c12 | enzyme activity, inhibitor, radiometric | – | 1 µM | remaining activity | 116% |
| C[C@H](c1ccc(F)cc1)N(Cc1cccc(C(=O)O)c1)C(=O)c1cnc2ccccc2c1 | cell-free assay, competition with immobilised ligand | – | 1 µM | remaining binding | 100% |
| CCCOc1ccc(OC)c(F)c1C(=O)c1ccc(C(=O)N[C@@H]2CNC[C@H]2NC(=O)c2ccc3[nH]ncc3c2)cc1 | enzyme activity, inhibitor | – | 10 µM | remaining activity | 129% |
| COc1ccc2c(c1)O[C@H](c1ccc(OC)c(OC)c1)C[C@@H]2NC(=O)C1(c2ccc3c(c2)OC(F)(F)O3)CC1 | cell-free assay, competition with immobilised ligand | – | 1 µM | remaining binding | 82% |
| CCN(CC)CCNC(=O)c1c(C)[nH]c(/C=C2\C(=O)Nc3ccc(F)cc32)c1C | enzyme activity, inhibitor | – | 10 µM | inhibition | -10% |
